{"source": "PubChem BioAssay AID602126", "about": "(Broad Institute, 2011)", "note": "Activity calls are given as the source filed them.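 Rule for the calls: active = compounds cutting cell ATP light whose fitted AC50 is at most double the top dose tried; inconclusive = flat moderate signal loss, or an unreliable curve fit; inactive = the rest.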", "data": [{"tested_on": "not listed separately", "test": "ldlA[mSR-BI] cell viability loss – CellTiter-Glo luminescence, 24 h, dry powder, set 5, cytotoxicity control for SR-BI HDL uptake inhibitor project, dose response (AID 602126)", "settings": "ldlA[mSR-BI] CHO cells viability, CellTiter-Glo ATP luminescence, 24 h; at 30 µM (top of the series)", "method_in_brief": "(§1)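 material = ldlA[mSR-BI] cells | quantity = 4,000 cells per well | times = 24 h compound exposure at 37 °C, then 10 min with detection reagent | signal = luminescence of cellular ATP via CellTiter-Glo luciferase reagent | read-out = IC50 of cell viability from ATP-dependent luminescence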", "values": [{"smiles": "C[C@H]1CN([C@@H](C)CO)C(=O)c2cc(NC(=O)Cc3cn(C)c4ccccc34)ccc2O[C@H]1CN(C)S(=O)(=O)c1ccc(F)cc1", "activity change, negative = cytotoxicity": "-19.8% (inactive)"}]}, {"tested_on": "not listed separately", "test": "ldlA[mSR-BI] cell viability loss – CellTiter-Glo luminescence, 24 h, dry powder, set 5, cytotoxicity control for SR-BI HDL uptake inhibitor project, dose response (AID 602126)", "settings": "ldlA[mSR-BI] CHO cells viability, CellTiter-Glo ATP luminescence, 24 h; at 35 µM (top of the series)", "method_in_brief": "as §1", "values": [{"smiles": "CCC(=O)N1CCc2cc(-c3csc(NC(=O)c4ccc(F)c(OC)c4)n3)ccc21", "activity change, negative = cytotoxicity": "-10.7% (inactive)"}, {"smiles": "CCC(=O)N1CCc2cc(-c3cnc(NC(=O)c4ccco4)[nH]3)ccc21", "activity change, negative = cytotoxicity": "2.33% (inactive)"}, {"smiles": "COc1ccc(-c2nnn(CC(=O)N(C3CCCCC3)C(C)C(=O)NC(C)C)n2)cc1OC", "note": "(stereo not drawn)", "activity change, negative = cytotoxicity": "-0.753% (inactive)"}, {"smiles": "CCC(=O)N1CCc2cc(-c3coc(N)n3)ccc21", "activity change, negative = cytotoxicity": "3.91% (inactive)"}, {"smiles": "CCC(=O)N1CCc2cc(-c3csc(NC(=O)c4cocn4)n3)ccc21", "activity change, negative = cytotoxicity": "-6.6% (inactive)"}, {"smiles": "CCC(=O)N1CCc2cc(-c3cnc(NC(C)=O)[nH]3)ccc21", "activity change, negative = cytotoxicity": "-35.4% (inactive)"}, {"smiles": "COc1ccc(-c2nnn(CC(=O)N(C3CCCCC3)C(C)C(=O)NC3CC3)n2)cc1OC", "note": "(stereo not drawn)", "activity change, negative = cytotoxicity": "-10.4% (inactive)"}, {"smiles": "CNC[C@@H]1Oc2ccc(NC(=O)Cc3cn(C)c4ccccc34)cc2C(=O)N([C@H](C)CO)C[C@H]1C", "activity change, negative = cytotoxicity": "2.26% (inactive)"}, {"smiles": "COc1ccc(-c2nnn(CC(=O)N(C3CCCCC3)C(C)C(=O)NC3CCCC3)n2)cc1OC", "note": "(stereo not drawn)", "activity change, negative = cytotoxicity": "-8.68% (inactive)"}, {"smiles": "COc1ccc(-c2nnn(CC(=O)N(C3CCCCC3)C(C)C(=O)NC(C)(C)C)n2)cc1OC", "note": "(stereo not drawn)", "activity change, negative = cytotoxicity": "-2.38% (inactive)"}, {"smiles": "C[C@H](CO)N1C[C@H](C)[C@@H](CN(C)S(=O)(=O)c2ccc(F)cc2)Oc2ccc(NC(=O)Cc3cn(C)c4ccccc34)cc2C1=O", "activity change, negative = cytotoxicity": "-14% (inactive)"}, {"smiles": "CCC(=O)N1CCc2cc(-c3csc(NC(=O)c4cc5cccnc5o4)n3)ccc21", "activity change, negative = cytotoxicity": "-0.539% (inactive)"}, {"smiles": "COC(=O)N1CCc2cc(-c3csc(NC(=O)c4ccco4)n3)ccc21", "activity change, negative = cytotoxicity": "-18.6% (inactive)"}, {"smiles": "CCC(=O)N1CCc2cc(-c3csc(NC(=O)C4CCCC4)n3)ccc21", "activity change, negative = cytotoxicity": "0.408% (inactive)"}, {"smiles": "CC(C)OCCCNC(=O)c1ccc(C2SCC(=O)N2Cc2ccco2)cc1", "note": "(stereo not drawn)", "activity change, negative = cytotoxicity": "-15.7% (inactive)"}, {"smiles": "C[C@@H]1CN([C@H](C)CO)C(=O)c2cc(NC(=O)Cc3cn(C)c4ccccc34)ccc2O[C@H]1CN(C)S(=O)(=O)c1ccc(Cl)cc1", "activity change, negative = cytotoxicity": "-18.6% (inactive)"}, {"smiles": "C[C@H]1CN([C@@H](C)CO)C(=O)c2cccc(NC(=O)Nc3ccccc3)c2O[C@@H]1CN(C)S(C)(=O)=O", "activity change, negative = cytotoxicity": "1.04% (inactive)"}, {"smiles": "C[C@@H]1CN([C@H](C)CO)C(=O)c2cc(NC(=O)Cc3cn(C)c4ccccc34)ccc2O[C@H]1CN(C)S(=O)(=O)c1ccc(F)cc1", "activity change, negative = cytotoxicity": "-29.1% (inactive)"}, {"smiles": "C[C@H]1CN([C@@H](C)CO)C(=O)c2cccc(NS(C)(=O)=O)c2O[C@@H]1CN(C)Cc1ccc(Cl)c(Cl)c1", "activity change, negative = cytotoxicity": "-10.3% (inactive)"}, {"smiles": "CC(C(=O)NC1CCCC1)N(C(=O)Cn1nnc(-c2ccccc2F)n1)C1CCCCC1", "note": "(stereo not drawn)", "activity change, negative = cytotoxicity": "-27.4% (inactive)"}, {"smiles": "C[C@H](CO)N1C[C@H](C)[C@H](CN(C)S(=O)(=O)c2ccc(F)cc2)Oc2ccc(NC(=O)CCC(F)(F)F)cc2C1=O", "activity change, negative = cytotoxicity": "-2.53% (inactive)"}, {"smiles": "CC(C)(C)OC(=O)N1CCc2cc(-c3noc(NC(=O)c4ccco4)n3)ccc21", "activity change, negative = cytotoxicity": "-3.91% (inactive)"}, {"smiles": "Nc1ccc(C(=O)Nc2ccc(-c3nc4ccc(NC(=O)c5ccc(N)cc5)cc4[nH]3)cc2)cc1", "activity change, negative = cytotoxicity": "-13.9% (inactive)"}, {"smiles": "C[C@H](CO)N1C[C@H](C)[C@H](CN(C)S(=O)(=O)c2ccc(F)cc2)Oc2ccc(NS(C)(=O)=O)cc2C1=O", "activity change, negative = cytotoxicity": "11.2% (inactive)"}, {"smiles": "C[C@@H]1CN([C@@H](C)CO)C(=O)c2cc(NC(=O)Cc3cn(C)c4ccccc34)ccc2O[C@H]1CN(C)S(=O)(=O)c1ccc(Cl)cc1", "activity change, negative = cytotoxicity": "-7.85% (inactive)"}, {"smiles": "C[C@H](CO)N1C[C@H](C)[C@H](CN(C)S(=O)(=O)c2ccc(Cl)cc2)Oc2ccc(NC(=O)Cc3cn(C)c4ccccc34)cc2C1=O", "activity change, negative = cytotoxicity": "-19.4% (inactive)"}, {"smiles": "CC(C)(C)NC(=O)N1CCN(c2ncccc2C(F)(F)F)CC1", "activity change, negative = cytotoxicity": "-9.57% (inactive)"}, {"smiles": "CC(OC(=O)c1cccc(NS(C)(=O)=O)c1)C(=O)Nc1ccc(N2CCOCC2)cc1", "note": "(stereo not drawn)", "activity change, negative = cytotoxicity": "-6.16% (inactive)"}, {"smiles": "C[C@H]1CN([C@@H](C)CO)C(=O)c2cccc(NC(=O)Nc3ccccc3)c2O[C@@H]1CN(C)C", "activity change, negative = cytotoxicity": "-7.64% (inactive)"}, {"smiles": "C[C@@H]1CN([C@H](C)CO)C(=O)c2cc(NC(=O)Cc3cn(C)c4ccccc34)ccc2O[C@H]1CN(C)S(C)(=O)=O", "activity change, negative = cytotoxicity": "-4.54% (inactive)"}, {"smiles": "Cc1cc(C)c2c(c1)NC(c1cc3c(cc1Br)OCO3)C1CC=CC21", "note": "(stereo not drawn)", "activity change, negative = cytotoxicity": "-26.7% (inactive)"}, {"smiles": "CC(C(=O)NC1CCCC1)N(C(=O)Cn1nnc(-c2ccccc2Cl)n1)C1CCCCC1", "note": "(stereo not drawn)", "activity change, negative = cytotoxicity": "-11.7% (inactive)"}, {"smiles": "C[C@H]1CN([C@@H](C)CO)C(=O)c2cc(NC(=O)Cc3cn(C)c4ccccc34)ccc2O[C@@H]1CN(C)S(=O)(=O)c1ccc(F)cc1", "activity change, negative = cytotoxicity": "-15.6% (inactive)"}, {"smiles": "COc1cccc(-c2nnn(CC(=O)N(C3CCCCC3)C(C)C(=O)NC3CCCC3)n2)c1", "note": "(stereo not drawn)", "activity change, negative = cytotoxicity": "-12.4% (inactive)"}, {"smiles": "C[C@@H]1CN([C@H](C)CO)C(=O)Cc2cc(NC(=O)Cc3cn(C)c4ccccc34)ccc2O[C@H]1CN(C)S(=O)(=O)c1ccc(F)cc1", "activity change, negative = cytotoxicity": "-14% (inactive)"}, {"smiles": "C[C@@H]1CN([C@H](C)CO)C(=O)c2cc(NC(=O)Cc3cn(C)c4ccccc34)ccc2O[C@H]1CN(C)C(=O)Nc1ccc(F)cc1", "activity change, negative = cytotoxicity": "-8.77% (inactive)"}, {"smiles": "CCCn1ccc2cc(-c3csc(NC(=O)c4ccco4)n3)ccc21", "activity change, negative = cytotoxicity": "-34.1% (inactive)"}, {"smiles": "CC(C(=O)NC1CCCC1)N(C(=O)Cn1nnc(-c2ccc3c(c2)OCO3)n1)C1CCOCC1", "note": "(stereo not drawn)", "activity change, negative = cytotoxicity": "-7.76% (inactive)"}, {"smiles": "O=C(Nc1nc(-c2ccc3c(c2)CCN3C(=O)C2CC2)cs1)c1ccco1", "activity change, negative = cytotoxicity": "-26.1% (inactive)"}, {"smiles": "O=C(Nc1ccc(-c2nc3cc(NC(=O)c4ccc(NC(=O)c5cccc6ccccc56)cc4)ccc3[nH]2)cc1)c1ccc(NC(=O)c2cccc3ccccc23)cc1", "activity change, negative = cytotoxicity": "-8.2% (inactive)"}, {"smiles": "O=C(Nc1ccc(-c2nc3ccc(NC(=O)c4ccccc4[N+](=O)[O-])cc3[nH]2)cc1)c1ccccc1[N+](=O)[O-]", "activity change, negative = cytotoxicity": "-15.1% (inactive)"}, {"smiles": "CCC(=O)N1CCc2cc(-c3coc(NC(=O)c4ccco4)n3)ccc21", "activity change, negative = cytotoxicity": "-8.19% (inactive)"}, {"smiles": "COc1ccccc1-c1nnn(CC(=O)N(C2CCCCC2)C(C)C(=O)NC2CCCC2)n1", "note": "(stereo not drawn)", "activity change, negative = cytotoxicity": "1.77% (inactive)"}, {"smiles": "C[C@@H]1CN([C@@H](C)CO)C(=O)c2cc(NC(=O)Cc3cn(C)c4ccccc34)ccc2O[C@H]1CN(C)S(=O)(=O)c1ccc(F)cc1", "activity change, negative = cytotoxicity": "-9.34% (inactive)"}, {"smiles": "C[C@H](CO)N1C[C@H](C)[C@H](CN(C)S(=O)(=O)c2ccc(F)cc2)Oc2ccc(NC(=O)Cc3ccccc3)cc2C1=O", "activity change, negative = cytotoxicity": "-6.53% (inactive)"}, {"smiles": "CCC(=O)N1CCc2cc(-c3csc(NC(=O)c4ccno4)n3)ccc21", "activity change, negative = cytotoxicity": "0.915% (inactive)"}, {"smiles": "Cc1ccc(-c2nnn(CC(=O)N(C3CCCCC3)C(C)C(=O)NC3CCCC3)n2)cc1", "note": "(stereo not drawn)", "activity change, negative = cytotoxicity": "-2.67% (inactive)"}, {"smiles": "CCC(=O)Nc1ccc(-c2csc(NC(=O)c3ccco3)n2)cc1", "activity change, negative = cytotoxicity": "-1.37% (inactive)"}, {"smiles": "C[C@H]1CN([C@@H](C)CO)C(=O)c2cccc(NC(=O)Nc3ccccc3)c2O[C@@H]1CN(C)Cc1ccc(C(F)(F)F)cc1", "activity change, negative = cytotoxicity": "-30.4% (inactive)"}, {"smiles": "CC(C(=O)NC1CCCC1)N(C(=O)Cn1nnc(-c2ccc(F)cc2)n1)C1CCCCC1", "note": "(stereo not drawn)", "activity change, negative = cytotoxicity": "-24.9% (inactive)"}, {"smiles": "CCC(=O)N1CCc2cc(-c3csc(/N=C(/OC)c4cc(OC)cc(OC)c4)n3)ccc21", "activity change, negative = cytotoxicity": "-10.7% (inactive)"}]}, {"tested_on": "ldlA[mSR-BI] CHO cells viability, CellTiter-Glo ATP luminescence, 24 h", "test": "ldlA[mSR-BI] cell viability loss – CellTiter-Glo luminescence, 24 h, dry powder, set 5, cytotoxicity control for SR-BI HDL uptake inhibitor project, dose response (AID 602126)", "settings": "not given", "method_in_brief": "as §1", "values": [{"smiles": "C[C@@H]1CN([C@H](C)CO)C(=O)c2cc(NC(=O)Cc3cn(C)c4ccccc34)ccc2O[C@H]1CN(C)S(=O)(=O)c1ccc(Cl)cc1", "AC50": "> 70 µM (inactive)"}]}]}
